For data set [1], the system named is HaCaT. Nature of the data set: Antihyperproliferative activity against human HaCaT cells after 48 hrs by phase contrast microscopy. It counts as functional, cell-based. In short, it runs like this:
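HaCaT keratinocytes were exposed for 48 h, then dispersed cells were counted under phase contrast. Inhibition was (1 − test/control) × 100, with test N = 3 and control N = 6–8, checked by Student's t test (P < 0.05). IC50 came from nonlinear regression.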

For data set [2], the system named is HaCaT. Briefly: Cytotoxicity against human HaCaT cells assessed as LDH release at 2 uM after 4 hrs by UV method. It counts as cell-based. In short, it runs like this:
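HaCaT cells were given compound at 2 μM for 4 h at 37 °C. Extracellular LDH in the supernatant was read by the UV method with pyruvate and NADH and reported as mU/mL. Vehicle control was 0.2% DMSO in medium; Brij 35 plus ultrasound was the positive control. N = 3.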
(Release of lactate dehydrogenase indicates damage to the cell membrane.)

Data set [3] relates to HaCaT. Briefly: Activity in dicoumarol-treated human HaCaT cells assessed as superoxide generation by flow cytometry (reference value: 407.59 +/- 68.7 ). It is filed as functional.
The test system of data set [4] is HaCaT. Nature of the data set: Induction of superoxide generation in human HaCaT cells at 5 micomol/L after 18 hrs by flow cytometry (reference value: 367.5 +/- 80.1 ). It counts as functional. In short, it runs like this: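 HaCaT cells grown 24 h at 37 °C in DMEM with 10% FBS, then given compound at 5 μM for 18 h (0.1% DMSO final). DHE loaded for 30 min in the dark. Cells trypsinized and 2-OH-E⁺ fluorescence measured by flow cytometry (FL2, 550–600 nm) on 10000 live cells, dead cells gated out. Mean fluorescence intensity, mean ± SD, N = 3. DMSO-only control.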
On the technique in general: In flow cytometry, cells or beads pass a laser one at a time.

The target in data set [5] is NQO1 protein (Homo sapiens) (UniProt Q3B792). Nature of the data set: Activity of human recombinant NQO-1 assessed as rate of superoxide generation measuring SOD-inhibitable reduction of succinoylated cytochrome c per unit enzyme at 25 umol/ml by spectrophotometry in presence of catalase and DTPA (reference value: 0.2 +/- 0.1 micomol/L/min).
The test system of data set [6] is HaCaT. Nature of the data set: Induction of superoxide generation in human HaCaT cells at 50 uM after 30 min by flow cytometry (reference value: 7.1 +/- 5.2 ). It is filed as functional.
The target in data set [7] is T1, NADPH--cytochrome P450 reductase (Homo sapiens, UniProt P16435).
T1 sequence (P16435 whole entry): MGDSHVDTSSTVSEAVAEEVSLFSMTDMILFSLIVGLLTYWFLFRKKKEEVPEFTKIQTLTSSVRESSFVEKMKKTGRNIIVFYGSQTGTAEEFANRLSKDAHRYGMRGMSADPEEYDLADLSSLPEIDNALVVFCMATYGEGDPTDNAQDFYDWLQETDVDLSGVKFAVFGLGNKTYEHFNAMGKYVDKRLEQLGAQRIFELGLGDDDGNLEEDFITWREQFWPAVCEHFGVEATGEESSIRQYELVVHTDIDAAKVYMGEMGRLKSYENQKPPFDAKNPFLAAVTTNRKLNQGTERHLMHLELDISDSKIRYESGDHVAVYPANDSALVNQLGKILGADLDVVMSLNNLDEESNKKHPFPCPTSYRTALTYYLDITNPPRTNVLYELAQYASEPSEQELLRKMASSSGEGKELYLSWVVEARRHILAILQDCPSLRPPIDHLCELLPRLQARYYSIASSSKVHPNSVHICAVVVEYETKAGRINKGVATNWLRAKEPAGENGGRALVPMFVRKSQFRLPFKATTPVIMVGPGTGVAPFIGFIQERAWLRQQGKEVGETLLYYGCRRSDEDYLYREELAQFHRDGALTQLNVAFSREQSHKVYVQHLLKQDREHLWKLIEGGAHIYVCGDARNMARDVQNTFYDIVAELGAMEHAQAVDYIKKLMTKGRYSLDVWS
Nature of the data set: Activity of human recombinant cytochrome P450 reductase assessed as rate of superoxide generation measuring SOD-inhibitable reduction of succinoylated cytochrome c per 2 mU enzyme at 100 umol/ml by spectrophotometry in presence of catalase and DTPA (reference value: 0.2 +/- 0.1 micomol/L/min).

Data set [8] concerns HaCaT. Briefly: Ratio of compound IC50 to beta-lapachone IC50 for human HaCaT cells. It counts as functional.
The test system of data set [9] is HaCaT. Nature of the data set: Ratio of compound IC50 to anthralin IC50 for human HaCaT cells. It counts as functional.

Chain of NQO1 protein (Homo sapiens) (Q3B792 as listed by the source): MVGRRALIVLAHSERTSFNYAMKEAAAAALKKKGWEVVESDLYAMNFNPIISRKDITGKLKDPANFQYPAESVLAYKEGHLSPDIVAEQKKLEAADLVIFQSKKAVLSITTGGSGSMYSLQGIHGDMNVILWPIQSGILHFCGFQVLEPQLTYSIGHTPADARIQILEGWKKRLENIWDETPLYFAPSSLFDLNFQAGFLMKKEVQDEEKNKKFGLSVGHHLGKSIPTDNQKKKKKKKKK

The compound `O=C(OCc1ccccc1)c1cc2c(o1)C(=O)c1ccccc1C2=O` returned an IC50 in the data set on HaCaT [1] of over 30000 nM.
For `N#Cc1cc2c(o1)C(=O)c1ccccc1C2=O`, the Activity in the data set on HaCaT [2] came to 181 mU/ml. Also, in the data set on HaCaT [1], half-maximal inhibition (IC50) required 890 nM.
For `CCc1cc2c(o1)C(=O)c1ccccc1C2=O`, 12200 nM corresponded to half-maximal inhibition with HaCaT [1] (IC50).
Take `CCN(CC)C(=O)c1cc2c(o1)C(=O)c1ccccc1C2=O`: the Activity with HaCaT [2] is reported as 226 mU/ml. The IC50 in the data set on HaCaT [1] was found to be 240 nM.
Regarding `O=C(c1cc2c(o1)C(=O)c1ccccc1C2=O)c1cccs1`, the Activity in the data set with HaCaT [2] is 169 mU/ml. For the same compound, the IC50 with HaCaT [1] came to 670 nM.
As to `CC(C)COC(=O)c1cc2c(o1)C(=O)c1ccccc1C2=O`, in the data set with HaCaT [1], the IC50 worked out at 2860 nM.
The same measure, in the same setting: to `O=C(O)/C=C/c1cc2c(o1)C(=O)c1ccccc1C2=O` belongs over 30000 nM.
`CC1=CC(=O)c2ccccc2C1=O` [MENADIONE]: the Flu intensity was determined as 457.2 in the data set on HaCaT [3], 431.9 with HaCaT [4] and 44 with HaCaT [6]. Besides, the Activity was 1 µmol/L/min in data set [5] and 2.1 µmol/L/min in [7]. This compound also gave an IC50 with HaCaT [1] of 15800 nM.
For `O=C(O)c1cc2c(o1)C(=O)c1ccccc1C2=O`, the IC50 in the data set on HaCaT [1] was over 30000 nM.
On the same count and under the same terms, as for `O=C(OCc1cccs1)c1cc2c(o1)C(=O)c1ccccc1C2=O`, the figure is 14300 nM.
In the case of `CCC(=O)c1cc2c(o1)C(=O)c1ccccc1C2=O`, the Activity with HaCaT [2] was 270 mU/ml. Also, inhibition in the data set with HaCaT [1] was half-maximal at 630 nM (IC50).
As to `CCOC(=O)/C=C/c1cc2c(o1)C(=O)c1ccccc1C2=O`, in the data set on HaCaT [1], the IC50 came to 2510 nM.
Same read-out and setting: to `O=C(OCc1ccco1)c1cc2c(o1)C(=O)c1ccccc1C2=O` belongs 8230 nM.
Same read-out and setting: to `O=C1c2ccccc2C(=O)c2oc(/C=C/c3ccccc3)cc21` belongs over 30000 nM.
For the compound `CCc1noc(-c2cc3c(o2)C(=O)c2ccccc2C3=O)n1`, the results for the Flu intensity in the data set on HaCaT [3], in the data set on HaCaT [4] and in the data set on HaCaT [6] were 1279, 1287 and 17, respectively. Besides, the figures for the Activity (in data set [5]; in data set [7]; with HaCaT [2]) were 1.9 µmol/L/min, 1.8 µmol/L/min and 157 mU/ml, respectively. Inhibition with HaCaT [1] was half-maximal at 170 nM (IC50). Moreover, the “Ratio IC50” value with HaCaT [8] was determined as 5; in the data set on HaCaT [9] it was 4.
Turning to `CCOC(=O)C(=Cc1cc2c(o1)C(=O)c1ccccc1C2=O)C(=O)OCC`, the Activity with HaCaT [2] is recorded as 186 mU/ml. In addition, the midpoint of inhibition in the data set on HaCaT [1], the IC50, lay at 1110 nM.
For the compound `O=C1c2ccccc2C(=O)c2oc([N+](=O)[O-])cc21`, the concentration for half-maximal inhibition (IC50) in the data set with HaCaT [1] amounted to 2000 nM.
Turning to `CC1(C)CCC2=C(O1)c1ccccc1C(=O)C2=O` [LAPACHONE], the Activity in the data set on HaCaT [2] stood at 268 mU/ml. The same compound returned an IC50 in the data set on HaCaT [1] of 900 nM.
`CC(=O)c1cc2c(o1)C(=O)c1ccccc1C2=O` [NAPABUCASIN]: the values for the Flu intensity in the data set on HaCaT [3], with HaCaT [4] and with HaCaT [6] were 741.4, 725.5 and 20.5, respectively. The results for the Activity (in data set [5]; in data set [7]; with HaCaT [2]) were 1.4 µmol/L/min, 3 µmol/L/min and 255 mU/ml, respectively.
For the compound `COC(=O)c1cc2c(o1)C(=O)c1ccccc1C2=O`, the Activity with HaCaT [2] was determined as 190 mU/ml. The IC50 in the data set with HaCaT [1] amounted to 920 nM.
The matching figures for `CCOC(=O)c1cc2c(o1)C(=O)c1ccccc1C2=O`: 187 mU/ml and 610 nM.
The compound `CC(C)C(=O)c1cc2c(o1)C(=O)c1ccccc1C2=O` gave an IC50 in the data set with HaCaT [1] of 440 nM.
Still for that read-out and setting: to `CC(C)OC(=O)c1cc2c(o1)C(=O)c1ccccc1C2=O` belongs 990 nM; to `CCC(=O)c1cc2c(OC)c3ccccc3c(OC)c2o1`, over 30000 nM.
Turning to `O=C1c2ccccc2C(=O)c2oc(-c3nnn[nH]3)cc21`, in the data set on HaCaT [2], the Activity was 380 mU/ml. Also, in the data set on HaCaT [1], the IC50 was over 30000 nM.
`N#Cc1ccc(/C=C/c2cc3c(o2)C(=O)c2ccccc2C3=O)cc1` yielded a 50% inhibitory concentration (IC50) with HaCaT [1] of 7730 nM. That is a single-digit micromolar value.
Still for that read-out and setting: to `O=C(OC1CCCCC1)c1cc2c(o1)C(=O)c1ccccc1C2=O` belongs 2930 nM.
With `O=C(c1ccco1)c1cc2c(o1)C(=O)c1ccccc1C2=O`, in the data set with HaCaT [2], the Activity came out at 167 mU/ml. The same compound had an IC50 with HaCaT [1] of 550 nM.
Turning to `CCC(=O)c1cc2c(OC(C)=O)c3ccccc3c(OC(C)=O)c2o1`, in the data set with HaCaT [2], the Activity is reported as 185 mU/ml. In the data set on HaCaT [1], the IC50 was 800 nM.
In the data set on HaCaT [1], `CCCOC(=O)c1cc2c(o1)C(=O)c1ccccc1C2=O` displayed an IC50 of 1320 nM. This lies in the single-digit micromolar range.
The same measure, in the same setting: to `COc1c2ccccc2c(OC)c2oc(C(=O)c3ccccc3)cc12` belongs over 30000 nM.
`O=C1c2ccccc2C(=O)c2oc(/C=N/O)cc21`: the IC50 in the data set on HaCaT [1] is 2340 nM.
On the same count and under the same terms, to `O=C(Oc1ccccc1)c1cc2c(o1)C(=O)c1ccccc1C2=O` belongs over 30000 nM.
`O=Cc1cc2c(o1)C(=O)c1ccccc1C2=O`: the Activity with HaCaT [2] came to 186 mU/ml. In the data set with HaCaT [1], the IC50 was 2760 nM.
Taken in the same sequence, the figures for `O=C(c1ccccc1)c1cc2c(o1)C(=O)c1ccccc1C2=O` were 318 mU/ml and 720 nM.
The matching figures for `CC(=O)Oc1c2ccccc2c(OC(C)=O)c2oc(C(=O)c3ccccc3)cc12`: 193 mU/ml and 920 nM.
Taken in the same sequence, the figures for `O=C(c1cccnc1)c1cc2c(o1)C(=O)c1ccccc1C2=O` were 202 mU/ml and 370 nM.
On to `Cc1cc2c(o1)C(=O)c1ccccc1C2=O`, for which the values for the Flu intensity with HaCaT [3], in the data set on HaCaT [4] and in the data set with HaCaT [6] were 830.9, 420.2 and 6.4, respectively. Further, the Activity in [5] is 0.2 µmol/L/min; in data set [7] it was 1.2 µmol/L/min. Also, in the data set with HaCaT [1], the IC50 was 7540 nM.
Regarding `O=C1c2c(O)cccc2Cc2cccc(O)c21` [ANTHRALIN], the Activity in the data set with HaCaT [2] is 239 mU/ml.
On to `O=C1c2ccccc2C(=O)c2occc21`, for which the Flu intensity in the data set with HaCaT [3] is on record as 601.1; in the data set with HaCaT [4], 452.5; in the data set on HaCaT [6], 13. Also, the Activity in [5] is 0.4 µmol/L/min; in data set [7] it was 2.2 µmol/L/min. The IC50 with HaCaT [1] stood at 3850 nM.

Broadly, the IC50 is the midpoint of a concentration-inhibition curve. A high value points to weaker potency in that assay.

(Values after ChEMBL document CHEMBL2169815, “Synthesis and structure-activity relationships of lapacho analogues. 1. Suppression of human keratinocyte hyperproliferation by 2-substituted naphtho[2,3-b]furan-4,9-diones, activation by enzymatic one- and two-electron reduction, and intracellular generation of superoxide” (J Med Chem, 2012).)
